Measurements taken from ChEMBL document CHEMBL4715806, “Asymmetric Hydroboration Approach to the Scalable Synthesis of ((1R,3S)-1-Amino-3-((R)-6-hexyl-5,6,7,8-tetrahydronaphthalen-2-yl)cyclopentyl)methanol (BMS-986104) as a Potent S1P Receptor Modulator” (J Med Chem, 2016).
The source made the active and inactive calls. The rule behind the calls is not given here.

Key:
[1] = target: Sphingosine 1-phosphate receptor 1 (Homo sapiens, UniProt P21453); assay: Agonist activity at human S1P1 in HLE cell membranes incubated for 45 mins by scintillation counting based [35S]GTP-gamma-S binding assay; set-up: species or system Cell membrane
Cerebellum [2] = assay: Induction of remyelination in lysophosphatidylcholine-induced demyelination in CD1 mouse organotypic cerebellar slice assessed as myelination index level at 0.01 to 10 nM incubated for 7 days by immunohistochemistry based three-dimensional brain cell culture assay (reference value: 50%); format: functional; details: dose 0.01-10 nM, time 7 day
In short: (§1)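 Cerebellum from P1-2 CD1 mouse pups cut into 350 μm parasagittal slices. Cultured on inserts at 36–37 °C, 5% CO2, in MEM/horse serum/EBSS/glucose medium for 13 days. Demyelination with 0.5 mg/ml LPC overnight, then 24 h in medium, then 7 days of treatment. Slices immunostained for MBP and CBD and imaged by confocal at ×40. Myelination index = CBD+MBP double-stained area divided by CBD single-stained area. ANOVA with Dunnett test.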

[3] = target: T1, Sphingosine 1-phosphate receptor 3 (Homo sapiens, UniProt Q99500); assay: Antagonist activity at human S1P3 expressed in EDG3-Ga15-bla HEK293T cells incubated for 45 mins by scintillation counting based [35S]GTP-gamma-S binding assay relative to control; format: cell membranes, Cell membrane
[4] = target: T1, Sphingosine 1-phosphate receptor 3; assay: Agonist activity at human S1P3 expressed in EDG3-Ga15-bla HEK293T cells incubated for 45 mins by scintillation counting based [35S]GTP-gamma-S binding assay relative to control; format: cell membranes, Cell membrane
In short: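 Membranes from EDG3-Ga15-bla HEK293T cells, 3 μg protein/well, mixed with compound in 3-fold dilution series. Room temperature, 45 min. Filter capture, water washes, scintillation counting. EC50 taken at 50% of each compound's own Ymax.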

Cerebellum [5] = assay: Induction of remyelination in lysophosphatidylcholine-induced demyelination in CD1 mouse organotypic cerebellar slice at 0.01 to 10 nM incubated for 7 days by immunohistochemistry based three-dimensional brain cell culture assay; format: functional, tissue-based; details: dose 0.01-10 nM, time 7.0 day; in short: as §1
Cerebellum [6] = assay: Induction of remyelination in lysophosphatidylcholine-induced demyelination in CD1 mouse organotypic cerebellar slice assessed as promotion of Purkinje cell axonal remyelination at 0.01 to 10 nM incubated for 7 days by immunohistochemistry based three-dimensional brain cell culture assay; format: functional, tissue-based; details: dose 0.01-10 nM, time 7.0 day; in short: as §1
[7] = Drug metabolism in orally dosed Balb/c mouse assessed as phosphate metabolite to parent AUC (0-24 hrs) ratio at after 24 hrs; format: ADME, organism-based; details: in vivo, po
Mus musculus [8] = assay: Induction of lymphopenia in Balb/c mouse assessed as reduction of circulating lymphocytes at 0.5 mg/kg, po measured after 4 hrs relative to control; format: functional
In short: (§2)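 Single oral dose to Balb/c mice in PEG300 vehicle, as solution or suspension; vehicle-only group as control. Retro-orbital bleeds at 4 h and 24 h. Lymphocyte counts read on a hematology analyzer. Expressed as % reduction of circulating lymphocytes versus the vehicle group at each time. Group means, n = 3–4 per group.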

Mus musculus [9] = assay: Induction of lymphopenia in Balb/c mouse assessed as reduction of circulating lymphocytes at 30 mg/kg, po measured after 24 hrs relative to control; format: functional; in short: as §2
Mus musculus [10] = assay: Induction of lymphopenia in Balb/c mouse assessed as reduction of circulating lymphocytes at 30 mg/kg, po measured after 4 hrs relative to control; format: functional; in short: as §2
Mus musculus [11] = assay: Induction of lymphopenia in orally dosed Balb/c mouse assessed as reduction of circulating lymphocytes measured after 24 hrs relative to control; format: functional, organism-based; in short: as §2
Cytochrome P450 2D6 = Cytochrome P450 2D6 (Homo sapiens, UniProt P10635); assay: Inhibition of CYP2D6 (unknown origin); format: ADME
Cytochrome P450 2C9 = Cytochrome P450 2C9 (Homo sapiens, UniProt P11712); assay: Inhibition of CYP2C9 (unknown origin); format: ADME
[12] = Half life in mouse liver microsomes; format: ADME, Microsome
Mus musculus [13] = assay: Induction of lymphopenia in Balb/c mouse assessed as reduction of circulating lymphocytes at 1 mg/kg, po measured after 4 hrs relative to control; format: functional; in short: as §2
Mus musculus [14] = assay: Suppression of experimental autoimmune-encephalomyelositis in MOG peptide induced C57BL/6 mouse EAE chronic model assessed as improvement in clinical scores at 0.5 to 4 mg/kg, po dosed every other day; format: functional, organism-based; details: dose 0.5-4 mg/kg
In short: (§3)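 C57BL/6 female mice, 6–8 weeks, n=10 per group, immunized subcutaneously with MOG35-55 emulsified 1:1 in incomplete Freund's adjuvant plus M. tuberculosis H37RA. Oral dosing from day 1, every other day or daily as stated. Clinical scores graded up to 5 (death) and averaged per group. At termination, lumbar spinal cord taken for formalin fixation and paraffin sections stained with H&E and Luxol Fast Blue. Groups compared by one-way ANOVA with Tukey post test.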

[15] = Half life in mouse; format: ADME, organism-based; details: in vivo
Mus musculus [16] = assay: Suppression of experimental autoimmune-encephalomyelositis in MOG peptide induced C57BL/6 mouse EAE chronic model assessed as improvement in clinical scores at 4 mg/kg, po dosed every other day relative to control; format: functional; in short: as §3
hERG (KCNH2) = hERG (KCNH2) (Homo sapiens, UniProt Q12809); assay: Inhibition of human ERG expressed in HEK293 cells assessed as inhibition of peak tail current at 0.3 uM by patch clamp analysis; format: cell-based; details: HEK293 cells expressing human ERG
In short: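 Whole-cell patch clamp on HEK293 cells stably expressing the cloned hERG α subunit, in aqueous buffer pH 7.4 at room temperature. Test pulses at 0.05 Hz stepped from holding to +20 mV for 2 s. Tail currents evoked by a subsequent voltage step. Inhibition measured on peak tail current.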

[17] = Unbound fraction in human plasma; format: ADME, cell-free
[18] = Inhibition of sodium channel (unknown origin) assessed as reduction in Na+ flux; set-up: species or system Homo sapiens
Mus musculus [19] = assay: Induction of lymphopenia in Balb/c mouse assessed as reduction of circulating lymphocytes at 0.5 mg/kg, po measured after 24 hrs relative to control; format: functional; in short: as §2
[20] = Unbound fraction in cynomolgus monkey plasma; format: ADME, cell-free, Macaca fascicularis
Mus musculus [21] = assay: Suppression of experimental autoimmune-encephalomyelositis in MOG peptide induced C57BL/6 mouse EAE chronic model assessed as reduction in central nervous system damage at 0.5 to 4 mg/kg, po dosed every other day by hematoxylin and eosin staining based histological analysis relative to control; format: functional, organism-based; details: dose 0.5-4 mg/kg; in short: as §3
Mus musculus [22] = assay: Induction of lymphopenia in Balb/c mouse assessed as reduction of circulating lymphocytes at 10 mg/kg, po measured after 4 hrs relative to control; format: functional; in short: as §2
Cytochrome P450 2C19 = Cytochrome P450 2C19 (Homo sapiens, UniProt P33261); assay: Inhibition of CYP2C19 (unknown origin); format: ADME
Mus musculus [23] = assay: Induction of lymphopenia in Balb/c mouse assessed as reduction of circulating lymphocytes at 10 mg/kg, po measured after 24 hrs relative to control; format: functional; in short: as §2
Mus musculus [24] = assay: Suppression of experimental autoimmune-encephalomyelositis in MOG peptide induced C57BL/6 mouse EAE chronic model assessed as improvement in clinical scores at 0.5 mg/kg, po dosed every other day relative to control; format: functional; in short: as §3
[25] = Half life in rat liver microsomes; format: ADME, Microsome
[26] = Half life in human liver microsomes; format: ADME, Microsome
[27] = Half life in monkey liver microsomes; format: ADME, Macaca mulatta, Microsome; details: rhesus monkey
Cytochrome P450 3A4 = Cytochrome P450 3A4 (Homo sapiens, UniProt P08684); assay: Inhibition of CYP3A4 (unknown origin); format: ADME
Cytochrome P450 2C8 = target: T2, Cytochrome P450 2C8 (Homo sapiens, UniProt P10632); assay: Inhibition of CYP2C8 (unknown origin); format: ADME
T2 sequence (P10632 whole entry): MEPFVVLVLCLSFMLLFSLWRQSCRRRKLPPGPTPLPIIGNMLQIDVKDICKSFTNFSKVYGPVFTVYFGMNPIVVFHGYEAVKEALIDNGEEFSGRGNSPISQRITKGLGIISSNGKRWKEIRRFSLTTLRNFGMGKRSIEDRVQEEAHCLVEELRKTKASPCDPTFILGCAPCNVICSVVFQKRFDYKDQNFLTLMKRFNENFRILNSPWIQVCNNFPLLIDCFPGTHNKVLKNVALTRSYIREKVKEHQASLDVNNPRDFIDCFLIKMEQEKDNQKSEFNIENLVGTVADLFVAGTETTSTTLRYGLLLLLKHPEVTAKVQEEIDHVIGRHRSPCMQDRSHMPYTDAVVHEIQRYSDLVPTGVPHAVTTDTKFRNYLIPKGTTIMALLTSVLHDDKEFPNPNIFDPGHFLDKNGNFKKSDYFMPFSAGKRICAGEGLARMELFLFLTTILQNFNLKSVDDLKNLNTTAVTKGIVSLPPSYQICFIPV

[28] = Unbound fraction in mouse plasma; format: ADME, cell-free
[29] = Unbound fraction in dog plasma; format: ADME, cell-free, Canis lupus familiaris
[30] = Unbound fraction in rat plasma; format: ADME, cell-free

T1 sequence (Q99500 whole entry): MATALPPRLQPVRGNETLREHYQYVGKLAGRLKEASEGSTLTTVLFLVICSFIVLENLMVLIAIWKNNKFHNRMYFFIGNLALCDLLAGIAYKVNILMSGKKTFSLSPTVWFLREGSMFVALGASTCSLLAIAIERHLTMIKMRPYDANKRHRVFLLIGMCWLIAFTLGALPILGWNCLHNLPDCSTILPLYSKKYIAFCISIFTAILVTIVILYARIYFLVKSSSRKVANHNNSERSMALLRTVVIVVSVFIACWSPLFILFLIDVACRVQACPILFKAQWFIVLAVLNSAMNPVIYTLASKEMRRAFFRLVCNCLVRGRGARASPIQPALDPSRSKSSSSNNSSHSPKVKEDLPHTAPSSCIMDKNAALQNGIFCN
Chain of Sphingosine 1-phosphate receptor 1 (P21453 whole entry): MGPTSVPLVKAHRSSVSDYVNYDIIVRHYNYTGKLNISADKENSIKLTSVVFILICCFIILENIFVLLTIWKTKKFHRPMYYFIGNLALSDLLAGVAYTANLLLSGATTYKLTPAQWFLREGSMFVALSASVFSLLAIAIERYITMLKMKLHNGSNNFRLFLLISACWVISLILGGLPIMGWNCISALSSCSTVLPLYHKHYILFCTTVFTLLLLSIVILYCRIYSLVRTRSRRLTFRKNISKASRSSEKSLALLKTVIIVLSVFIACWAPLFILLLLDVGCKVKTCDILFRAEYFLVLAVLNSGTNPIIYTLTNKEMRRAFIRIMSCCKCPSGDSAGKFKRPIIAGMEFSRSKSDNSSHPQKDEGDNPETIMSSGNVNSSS
Chain of Cytochrome P450 2C9 (P11712 whole entry): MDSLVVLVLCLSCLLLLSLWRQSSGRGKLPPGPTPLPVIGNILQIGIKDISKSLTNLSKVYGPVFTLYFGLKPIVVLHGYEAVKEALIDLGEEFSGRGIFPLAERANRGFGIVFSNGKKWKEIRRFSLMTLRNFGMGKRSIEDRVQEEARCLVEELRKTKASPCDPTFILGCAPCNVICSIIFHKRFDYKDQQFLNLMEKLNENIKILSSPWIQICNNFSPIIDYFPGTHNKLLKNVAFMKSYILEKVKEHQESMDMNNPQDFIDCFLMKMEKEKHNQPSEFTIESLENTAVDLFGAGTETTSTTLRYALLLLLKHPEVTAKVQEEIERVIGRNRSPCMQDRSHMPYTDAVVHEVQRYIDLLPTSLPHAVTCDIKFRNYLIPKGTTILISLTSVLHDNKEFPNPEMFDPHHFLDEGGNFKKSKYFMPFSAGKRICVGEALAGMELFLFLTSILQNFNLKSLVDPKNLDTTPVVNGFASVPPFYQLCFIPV
Chain of Cytochrome P450 3A4 (P08684 whole entry): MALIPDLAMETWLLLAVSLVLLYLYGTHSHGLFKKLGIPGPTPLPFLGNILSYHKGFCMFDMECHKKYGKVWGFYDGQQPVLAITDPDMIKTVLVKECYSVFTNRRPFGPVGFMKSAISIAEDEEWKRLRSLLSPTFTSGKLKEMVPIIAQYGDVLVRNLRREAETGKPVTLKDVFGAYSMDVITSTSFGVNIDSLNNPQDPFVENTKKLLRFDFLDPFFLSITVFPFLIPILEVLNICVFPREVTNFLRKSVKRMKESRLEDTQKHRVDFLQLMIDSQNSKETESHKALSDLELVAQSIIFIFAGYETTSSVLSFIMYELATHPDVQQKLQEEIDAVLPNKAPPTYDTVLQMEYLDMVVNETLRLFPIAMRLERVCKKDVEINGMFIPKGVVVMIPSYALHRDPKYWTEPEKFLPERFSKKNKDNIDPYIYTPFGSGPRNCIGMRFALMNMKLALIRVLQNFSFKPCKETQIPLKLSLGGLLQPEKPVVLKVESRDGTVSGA
Chain of hERG (KCNH2) (Q12809 whole entry): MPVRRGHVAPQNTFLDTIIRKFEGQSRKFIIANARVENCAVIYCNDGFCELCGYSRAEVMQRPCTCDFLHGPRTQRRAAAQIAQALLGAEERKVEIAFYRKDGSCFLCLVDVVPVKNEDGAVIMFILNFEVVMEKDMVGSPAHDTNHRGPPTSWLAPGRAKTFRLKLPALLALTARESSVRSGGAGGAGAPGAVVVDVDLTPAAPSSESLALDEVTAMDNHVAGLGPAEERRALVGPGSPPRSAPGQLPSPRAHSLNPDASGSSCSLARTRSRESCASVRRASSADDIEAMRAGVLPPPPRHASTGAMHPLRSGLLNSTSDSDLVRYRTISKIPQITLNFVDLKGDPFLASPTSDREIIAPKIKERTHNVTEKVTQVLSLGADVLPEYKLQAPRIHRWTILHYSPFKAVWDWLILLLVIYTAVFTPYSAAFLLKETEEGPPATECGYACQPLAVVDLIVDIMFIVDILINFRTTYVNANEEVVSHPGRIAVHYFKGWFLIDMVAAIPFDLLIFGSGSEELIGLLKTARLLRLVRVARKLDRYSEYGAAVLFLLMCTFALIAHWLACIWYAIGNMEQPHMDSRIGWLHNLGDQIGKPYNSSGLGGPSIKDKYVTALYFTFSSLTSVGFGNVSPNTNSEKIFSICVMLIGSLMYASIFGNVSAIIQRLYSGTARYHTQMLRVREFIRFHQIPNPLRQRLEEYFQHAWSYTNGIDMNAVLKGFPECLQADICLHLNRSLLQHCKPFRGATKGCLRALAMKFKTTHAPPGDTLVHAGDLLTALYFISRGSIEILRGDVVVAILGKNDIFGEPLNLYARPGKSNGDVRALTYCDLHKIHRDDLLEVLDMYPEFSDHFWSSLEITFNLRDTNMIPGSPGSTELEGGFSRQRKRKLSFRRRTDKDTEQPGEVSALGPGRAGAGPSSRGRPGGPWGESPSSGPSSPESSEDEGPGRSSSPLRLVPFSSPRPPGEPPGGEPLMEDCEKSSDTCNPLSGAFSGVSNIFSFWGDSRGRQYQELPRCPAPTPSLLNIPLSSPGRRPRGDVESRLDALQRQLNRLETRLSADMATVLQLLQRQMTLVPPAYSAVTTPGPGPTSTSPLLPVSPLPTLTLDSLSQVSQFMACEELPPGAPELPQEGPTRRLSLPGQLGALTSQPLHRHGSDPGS
Chain of Cytochrome P450 2C19 (P33261 whole entry): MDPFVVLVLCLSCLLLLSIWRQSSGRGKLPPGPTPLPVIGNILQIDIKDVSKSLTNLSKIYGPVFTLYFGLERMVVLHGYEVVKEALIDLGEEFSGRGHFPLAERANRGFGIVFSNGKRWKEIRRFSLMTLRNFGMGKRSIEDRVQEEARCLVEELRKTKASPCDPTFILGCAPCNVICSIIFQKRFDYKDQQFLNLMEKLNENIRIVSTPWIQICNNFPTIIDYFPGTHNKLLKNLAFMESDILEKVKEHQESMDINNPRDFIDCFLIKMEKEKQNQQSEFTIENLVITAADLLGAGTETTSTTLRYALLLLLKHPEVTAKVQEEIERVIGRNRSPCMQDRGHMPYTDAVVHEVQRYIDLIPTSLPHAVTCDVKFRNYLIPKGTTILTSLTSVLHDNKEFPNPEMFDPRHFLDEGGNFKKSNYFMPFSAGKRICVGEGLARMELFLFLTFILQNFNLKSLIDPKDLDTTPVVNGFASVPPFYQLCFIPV
Chain of Cytochrome P450 2D6 (P10635 whole entry): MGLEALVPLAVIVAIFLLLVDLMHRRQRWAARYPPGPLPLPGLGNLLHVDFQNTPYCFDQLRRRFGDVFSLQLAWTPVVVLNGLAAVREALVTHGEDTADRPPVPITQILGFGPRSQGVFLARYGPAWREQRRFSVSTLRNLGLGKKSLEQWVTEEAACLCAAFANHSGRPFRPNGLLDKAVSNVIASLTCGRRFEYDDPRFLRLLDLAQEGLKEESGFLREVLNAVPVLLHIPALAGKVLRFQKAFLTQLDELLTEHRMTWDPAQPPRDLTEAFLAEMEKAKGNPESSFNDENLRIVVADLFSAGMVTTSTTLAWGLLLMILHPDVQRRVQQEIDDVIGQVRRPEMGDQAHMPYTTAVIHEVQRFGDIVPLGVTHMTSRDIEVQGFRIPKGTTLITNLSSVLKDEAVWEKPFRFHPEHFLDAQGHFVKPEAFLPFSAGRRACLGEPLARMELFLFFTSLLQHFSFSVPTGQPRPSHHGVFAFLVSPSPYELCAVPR

## CCCCCC[C@@H]1CCc2cc([C@H]3CC[C@](N)(COP(=O)(O)O)C3)ccc2C1
[1]
  EC50: 6.4 nM
Cerebellum [2]
  Activity: 100%
[3]
  IC50: > 1000 nM
[4]
  EC50: > 1000 nM
Cerebellum [5]
  Activity: Active
Cerebellum [6]
  Activity: Active

## CCCCCC[C@H]1CCc2cc([C@H]3CC[C@](N)(CO)C3)ccc2C1
[7]
  Ratio: 0.57
Mus musculus [8]
  inhibition in vivo at 0.5 mg/kg: 21%
Mus musculus [9]
  inhibition in vivo at 30 mg/kg: 84%
Mus musculus [10]
  inhibition in vivo at 30 mg/kg: 66%

## CCCCCC[C@H]1CCc2cc([C@H]3CC[C@](N)(COP(=O)(O)O)C3)ccc2C1
[1]
  EC50: 60 nM
[3]
  IC50: > 1000 nM
[4]
  EC50: > 1000 nM
Mus musculus [11]
  EC50: 35 nM

## CCCCCC[C@@H]1CCc2cc([C@H]3CC[C@](N)(CO)C3)ccc2C1 [BMS-986104]
[7]
  Ratio: 0.51
Cytochrome P450 2D6
  IC50: > 20000 nM
Cytochrome P450 2C9
  IC50: > 20000 nM
[12]
  half-life: 2 h
Mus musculus [13]
  inhibition in vivo at 1 mg/kg: 52%
Mus musculus [14]
  Activity: Dose-dependent effect
[15]
  half-life: 98 h
Mus musculus [16]
  Activity: 55%
hERG (KCNH2)
  inhibition at 0.3 µM: 36%
[17]
  Fu: < 1%
[18]
  IC50: > 80000 nM
Mus musculus [19]
  inhibition in vivo at 0.5 mg/kg: 68%
[20]
  Fu: < 1%
Mus musculus [21]
  Activity: Active
Mus musculus [8]
  inhibition in vivo at 0.5 mg/kg: 52%
Mus musculus [22]
  inhibition in vivo at 10 mg/kg: 80%
Cytochrome P450 2C19
  IC50: > 20000 nM
Mus musculus [11]
  Activity: Dose-dependent effect
Mus musculus [23]
  inhibition in vivo at 10 mg/kg: 90%
Mus musculus [24]
  Activity: 33%
Mus musculus [9]
  inhibition in vivo at 30 mg/kg: 90%
[25]
  half-life: 2 h
[26]
  half-life: 1.78 h
[27]
  half-life: 2 h
Mus musculus [10]
  inhibition in vivo at 30 mg/kg: 88%
Cytochrome P450 3A4
  IC50: 19000 nM
Cytochrome P450 2C8
  IC50: 5000 nM
[28]
  Fu: < 1%
[29]
  Fu: < 1%
[30]
  Fu: < 1%
